# From PubChem BioAssay
# KCNK9 block: inhibitors of human KCNK9 two-pore domain potassium channel. Q9NPC2. HEK293 KCNK9, FluxOR thallium flux fluorescence; active compounds read low. B-score at 10 µM. 310,000 compounds, 1.2% hits. AID 488922;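 active means ratio B-score over 3 SD below the library mean, with starting fluorescence within 5 SD of its mean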;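 further: negative B-score means less thallium flux so channel inhibition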
# KCNQ1 pot: human KCNQ1 channel potentiation or activation; P51787; CHO-K1 KCNQ1, thallium flux FluxOR fluorescence; active compounds read high; B-score at 10 µM; 310,000 compounds, 0.35% hits; AID 2648;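 active means fluorescence ratio B-score, a plate-corrected score, at least three library SD, with initial intensity B-score within 5 SD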
#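 System: CHO-K1 cells stably expressing KCNQ1 / Medium: assay buffer for compound exposure, DMSO matched across wells / Reagent: thallium- and potassium-containing depolarizing buffer / Compound: one concentration, matched DMSO / Incubation: 20 min compound pretreatment at room temperature / Measured by: kinetic FluxOR fluorescence, 10 s baseline plus 110 s post-stimulus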
# hERG rescue: hERG (human) protection from proarrhythmic block; activation (rescue from dofetilide block), less the hit threshold, % at 10 µM; AID 1511; 310,000 compounds, 0.51% hits; CHO-hERG, FluxOR thallium flux, dofetilide IC70 present;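 active means activation above the mean of controls blocked by dofetilide plus 5 SD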;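 further: thallium influx through hERG after potassium depolarization seen as dye fluorescence rise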
# KCNK3 inh: human KCNK3 channel inhibition, primary screen; O14649; CHO-KCNK3 thallium flux, FluxOR fluorescence; active compounds read low; B-score at 10 µM; 340,000 compounds, 0.84% hits; AID 602410;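 active means B-score under library mean minus 4 SD, starting fluorescence ratio at most library mean plus 5 SD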;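 further: more negative B-score means stronger inhibition of thallium flux through KCNK3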
# Kir21 block: inhibitors of mouse Kir2.1 inward-rectifier potassium channel; P35561; HEK293-Kir2.1, FluxOR thallium flux fluorescence; active compounds read low; B-score at 10 µM; 310,000 compounds, 0.85% hits; AID 1672;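 active means fluorescence ratio B-score at or below minus 3 SD of library scores, with starting-brightness B-score within 2 SD, cut at about -4.2 in these data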;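 further: channel flux triggered by added potassium and thallium sulfate stimulus; B-score of peak minus minimum fluorescence over baseline after thallium stimulus; more negative B-score means stronger Kir2.1 block with less thallium influx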
# KCNQ1 inh: blocks the human KCNQ1 potassium channel; B-score at 10 µM; 310,000 compounds, 1.3% hits; CHO-K1 KCNQ1, FluxOR thallium flux fluorescence; active compounds read high;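 active means compounds whose thallium flux B-score, printed positive for inhibition, exceeds three library SD while starting fluorescence stays within three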;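 further: channel opened by potassium depolarization with thallium stimulus after 20 min compound exposure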
# KCNK9 inh conf: human KCNK9 inhibitor confirmation. HEK293 KCNK9 cells, FluxOR thallium flux fluorescence. shares compounds with KCNK9 block. 4,900 compounds, 43% hits. inhibition, % at 10 µM;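 active means thallium signal inhibited by more than 5 SD of the compound-free buffer control wells, on both duplicate plates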
# Kir2-1 spec: mouse Kir2.1 off-target activity of KCNK9 modulators; shares compounds with KCNK9 block; Kir2.1 cells, FluxOR thallium flux fluorescence; inhibition, % at 10 µM; 4,900 compounds, 4% hits; AID 492993;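 active means thallium signal drop more than 5 SD beyond the mean of the no-compound control wells, seen in both duplicate plates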;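 further: signal is fluorescence rise after thallium addition divided by baseline fluorescence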
# HEK293 Tl ctr: second counter-screen for KCNK9 modulators: effect in non-induced cells; 4,900 compounds, 40% hits; non-induced KCNK9-HEK293, FluxOR thallium flux; shares compounds with KCNK9 block; inhibition, % at 10 µM;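 active means thallium signal drop beyond 5 SD of the untreated control mean, on both duplicate plates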
# Numbers stand for hits; - = inactive; . = no result given. In the library only some 3.8% were active in any assay of this set; here they are far more common.
SMILES,KCNK9 block,KCNQ1 pot,hERG rescue,KCNK3 inh,Kir21 block,KCNQ1 inh,KCNK9 inh conf,Kir2-1 spec,HEK293 Tl ctr
Cc1ccc2c(C)c(C(=O)N(Cc3ccncc3)CC3CCCO3)oc2c1C (stereo not drawn),-,-,-,-,-,-,.,.,.
O=C(CN1CCc2cc3c(cc2C1)OCCCO3)Nc1cccc(Br)c1,-,-,-,-,-,-,-,-,-
CCN(CC)CC(=O)N1CCCC(N2CCN(c3cccc(C(F)(F)F)c3)CC2)C1 (stereo not drawn),-,-,-,-,-,-,.,.,.
O=C(CSc1nccc(-c2cccs2)n1)Nc1ccc(F)c(Cl)c1,-8.2,-,-,-,-,-,-,-,37%
Cc1c(C(=O)N(C)C2CCCCC2)sc2ncnc(N3CCN(c4ccccc4)CC3)c12,-,-,-,-,-,-,-,-,-
CCSc1ccc2cc(OC)ccc2[n+]1CC,-,-,-,-,-,-,.,.,.
COc1ccc(NC(=O)N(C)C[C@H]2Oc3ccc(NC(=O)c4ccncc4)cc3C(=O)N([C@H](C)CO)C[C@@H]2C)cc1,.,.,.,-,.,.,.,.,.
COC(=O)c1nn(-c2ccccc2)c(Cl)c1/C=N/OCc1ccc(Cl)cc1Cl,-,-,-,-,-,-,-,-,-
O=[N+]([O-])c1ccccc1/C=C/CN1CCN(Cc2ccc3c(c2)OCO3)CC1,-,-,-,-,-,-,-,-,-
COc1ccc([C@H]2/C=C\CN(S(=O)(=O)c3cccc4cccnc34)[C@@H](C)C(=O)N2Cc2ccc(F)cc2)cc1,-,-,-,-,-,-,.,.,.
O=c1cc(N2CCCCC2)c(-c2ccccc2)nn1Cc1ccc(Cl)cc1Cl,-21,-,-,-,-,9,80%,-,46%
CC(=O)Nc1ccc(Nc2nc(-c3ccccc3)nc3ccccc23)cc1,-,-,-,-,-,-,.,.,.
Cc1nn(C(=O)c2ccccc2)c2c1C(=O)CC(C)(C)C2,-,-,-,-,-,-,.,.,.
Cc1ccc(O)c(CNc2cccc3cccnc23)c1,-9.71,-,-,-,-,-,60.5%,-,36.0%
Cc1ccccc1Cn1nc(C)c(NC(=O)c2noc3c2CC(C(C)(C)C)CC3)c1C (stereo not drawn),-,-,-,-,-,-,.,.,.
COc1ccccc1NS(=O)(=O)c1ccc(C)c(NS(=O)(=O)c2cc(C(=O)O)cc(C)c2C)c1,-,-,-,-,-,-,.,.,.
Fc1ccc(N=c2ssnc2Cl)c(F)c1,-,-,-,-,-,-,-,-,-
COc1cc(C(=O)NC(=S)Nc2ccccc2N2CCCC2)cc(OC)c1OC,-,-,-,-,-,-,-,-,-
CCOC(=O)c1ccc(N2C(=O)c3n[nH]c(C)c3C2c2ccccc2)cc1 (stereo not drawn),-,-,-,-,-,-,.,.,.
COc1ccccc1CN(C)C(=O)c1cnc(C)cn1,-,-,-,-,-,-,.,.,.
CCOc1nc(C)cc(C)c1S(=O)(=O)c1cccc(C)c1,-,-,-,.,-,-,.,.,.
Cc1cc(C)c(-c2cc(NC(=O)COC(=O)c3ccc(CO)cc3)n(-c3ccccc3)n2)cc1C,-,-,-,-,-,-,.,.,.
c1ccc(-c2csc(N3CCOCC3)n2)cc1,-,-,-,-,-,-,.,.,.
COc1ccc(NC(=O)CC(CC(=O)O)c2cc(OC)c(OC)c(OC)c2)cc1 (stereo not drawn),-,-,-,-,-,-,.,.,.
CCN(CC)S(=O)(=O)c1ccc(O)c(C(=O)OCC(=O)Nc2cc(C)c(C)cc2[N+](=O)[O-])c1,-11,-,-,-,-,-,32%,-,26%
